Source: ChEMBL document CHEMBL4350976, “Sequence modification of heptapeptide selected by phage display as homing device for HT-29 colon cancer cells to improve the anti-tumour activity of drug delivery systems” (Eur J Med Chem, 2019)
Where a SMILES comes first, the peptide text is derived from it. The star is where a group is joined. X1 = COc1cccc2c1C(=O)c1c(O)c3c(c(O)c1C2=O)C[C@@](O)(/C(C)=N/OCC(=O)*)C[C@@H]3O[C@H]1C[C@H](N)[C@H](O)[C@H](C)O1

Tests used:
[1] = Retention time of the compound using 0.1% TFA in water and 0.1% TFA in acetonitrile-water (80:20 v/v) as eluents by RP-HPLC analysis; type: physicochemical
In short: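 Analytical RP-HPLC. Eluent A was 0.1% TFA in water and eluent B was 0.1% TFA in acetonitrile-water (80:20, v/v). Gradient: 0% B held to 5 min, then to 90% B at 50 min. Flow 1 mL/min, detection at 220 nm. The column was a Phenomenex Aeris Peptide XB-C18 (250×4.6 mm, 3.6 μm) or a Nucleosil C18 (5 μm, 100 Å, 250×4.6 mm), depending on the conjugate series.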

HT-29 = test: Cytostatic activity against human HT-29 cells preincubated for 24 hrs under serum free condition followed by compound washout and further incubation for 48 hrs in presence of serum by MTT assay; type: functional, cell-based
In short: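 HT-29 cells were exposed to the compound for 24 h, washed, and kept a further 48 h. Viability was read by MTT. Absorbances were normalized to untreated controls and fitted by nonlinear regression to dose-response curves to give IC50.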

[2] = Drug uptake in human HT-29 cells at 100 uM incubated for 3 hrs by flow cytometry; type: ADME, cell-based; settings: ht-29, 3 h
In short: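 HT-29 cells were exposed to 100 µM conjugate for 3 h. Flow cytometry recorded the percentage of Dau-positive cells and the mean fluorescence intensity, in duplicate.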

SMILES | Retention_time [1] [min] | IC50 (HT-29) [µM] | Retention time [1] [min] | Drug uptake [2]
COc1cccc2c1C(=O)c1c(O)c3c(c(O)c1C2=O)C[C@@](O)(/C(C)=N/OCC(=O)N[C@H](C(=O)N[C@@H](Cc1cnc[nH]1)C(=O)N[C@@H](CC(C)C)C(=O)NCC(=O)N[C@@H](Cc1ccc(O)cc1)C(=O)N[C@@H](C)C(=O)N[C@H](C(N)=O)[C@@H](C)O)C(C)C)C[C@@H]3O[C@H]1C[C@H](N)[C@H](O)[C@H](C)O1 (X1-VHLGYAT-NH2) | 26.1 | – | – | –
COc1cccc2c1C(=O)c1c(O)c3c(c(O)c1C2=O)C[C@@](O)(/C(C)=N/OCC(=O)N[C@@H](CC(C)C)C(=O)N[C@@H](CCCNC(=N)N)C(=O)N[C@@H](CCCNC(=N)N)C(=O)N[C@@H](Cc1ccc(O)cc1)C(=O)N[C@H](C(=O)N[C@@H](Cc1cnc[nH]1)C(=O)N[C@@H](CC(C)C)C(=O)N[C@@H](Cc1ccccc1)C(=O)N[C@@H](Cc1ccc(O)cc1)C(=O)N[C@@H](CCC(=O)O)C(=O)N[C@H](C(N)=O)[C@@H](C)O)C(C)C)C[C@@H]3O[C@H]1C[C@H](N)[C@H](O)[C@H](C)O1 (X1-LRRYVHLFYET-NH2) | – | 54.3 | 31.9 to 33.1 | –
COc1cccc2c1C(=O)c1c(O)c3c(c(O)c1C2=O)C[C@@](O)(/C(C)=N/OCC(=O)N[C@@H](CC(C)C)C(=O)N[C@@H](CCCNC(=N)N)C(=O)N[C@@H](CCCNC(=N)N)C(=O)N[C@@H](Cc1ccc(O)cc1)C(=O)N[C@H](C(=O)N[C@@H](Cc1cnc[nH]1)C(=O)N[C@@H](CC(C)C)C(=O)N[C@@H](Cc1ccccc1)C(=O)N[C@@H](Cc1ccc(O)cc1)C(=O)N[C@@H](CCCCN)C(=O)N[C@H](C(N)=O)[C@@H](C)O)C(C)C)C[C@@H]3O[C@H]1C[C@H](N)[C@H](O)[C@H](C)O1 (X1-LRRYVHLFYKT-NH2) | – | 11.5 | 30.5 to 32 | –
COc1cccc2c1C(=O)c1c(O)c3c(c(O)c1C2=O)C[C@@](O)(/C(C)=N/OCC(=O)N[C@@H](CC(C)C)C(=O)N[C@@H](CCCNC(=N)N)C(=O)N[C@@H](CCCNC(=N)N)C(=O)N[C@@H](Cc1ccc(O)cc1)C(=O)N[C@H](C(=O)N[C@@H](C)C(=O)N[C@@H](CC(C)C)C(=O)NCC(=O)N[C@@H](Cc1ccc(O)cc1)C(=O)N[C@@H](C)C(=O)N[C@H](C(N)=O)[C@@H](C)O)C(C)C)C[C@@H]3O[C@H]1C[C@H](N)[C@H](O)[C@H](C)O1 (X1-LRRYVALGYAT-NH2) | – | 36.8 | 29 to 31.7 | Active
COc1cccc2c1C(=O)c1c(O)c3c(c(O)c1C2=O)C[C@@](O)(/C(C)=N/OCC(=O)N[C@@H](CC(C)C)C(=O)N[C@@H](CCCNC(=N)N)C(=O)N[C@@H](CCCNC(=N)N)C(=O)N[C@@H](Cc1ccc(O)cc1)C(=O)N[C@H](C(=O)N[C@@H](Cc1cnc[nH]1)C(=O)N[C@@H](CC(C)C)C(=O)N[C@@H](CC(N)=O)C(=O)N[C@@H](Cc1ccc(O)cc1)C(=O)N[C@@H](C)C(=O)N[C@H](C(N)=O)[C@@H](C)O)C(C)C)C[C@@H]3O[C@H]1C[C@H](N)[C@H](O)[C@H](C)O1 (X1-LRRYVHLNYAT-NH2) | – | 28 | 29 to 30.8 | –
COc1cccc2c1C(=O)c1c(O)c3c(c(O)c1C2=O)C[C@@](O)(/C(C)=N/OCC(=O)N[C@@H](CC(C)C)C(=O)N[C@@H](CCCNC(=N)N)C(=O)N[C@@H](CCCNC(=N)N)C(=O)N[C@@H](Cc1ccc(O)cc1)C(=O)N[C@H](C(=O)N[C@@H](Cc1cnc[nH]1)C(=O)N[C@@H](CC(C)C)C(=O)N[C@@H](Cc1ccccc1)C(=O)N[C@@H](Cc1ccc(O)cc1)C(=O)N1CCC[C@H]1C(=O)N[C@H](C(N)=O)[C@@H](C)O)C(C)C)C[C@@H]3O[C@H]1C[C@H](N)[C@H](O)[C@H](C)O1 (X1-LRRYVHLFYPT-NH2) | 31.6 | 10.9 | – | –
COc1cccc2c1C(=O)c1c(O)c3c(c(O)c1C2=O)C[C@@](O)(/C(C)=N/OCC(=O)N[C@@H](CC(C)C)C(=O)N[C@@H](CCCNC(=N)N)C(=O)N[C@@H](CCCNC(=N)N)C(=O)N[C@@H](Cc1ccc(O)cc1)C(=O)N[C@H](C(=O)N[C@@H](Cc1cnc[nH]1)C(=O)N[C@@H](CC(C)C)C(=O)N[C@@H](CCCCN)C(=O)N[C@@H](Cc1ccc(O)cc1)C(=O)N[C@@H](C)C(=O)N[C@H](C(N)=O)[C@@H](C)O)C(C)C)C[C@@H]3O[C@H]1C[C@H](N)[C@H](O)[C@H](C)O1 (X1-LRRYVHLKYAT-NH2) | – | 50.3 | 28.2 to 30.1 | –
COc1cccc2c1C(=O)c1c(O)c3c(c(O)c1C2=O)C[C@@](O)(/C(C)=N/OCC(=O)N[C@@H](CC(C)C)C(=O)N[C@@H](CCCNC(=N)N)C(=O)N[C@@H](CCCNC(=N)N)C(=O)N[C@@H](Cc1ccc(O)cc1)C(=O)N[C@H](C(=O)N[C@@H](Cc1cnc[nH]1)C(=O)N[C@@H](CC(C)C)C(=O)N[C@@H](Cc1ccc(O)cc1)C(=O)N[C@@H](Cc1ccc(O)cc1)C(=O)N[C@@H](C)C(=O)N[C@H](C(N)=O)[C@@H](C)O)C(C)C)C[C@@H]3O[C@H]1C[C@H](N)[C@H](O)[C@H](C)O1 (X1-LRRYVHLYYAT-NH2) | – | 38.4 | 30.8 to 31.7 | –
COc1cccc2c1C(=O)c1c(O)c3c(c(O)c1C2=O)C[C@@](O)(/C(C)=N/OCC(=O)N[C@@H](CC(C)C)C(=O)N[C@@H](CCCNC(=N)N)C(=O)N[C@@H](CCCNC(=N)N)C(=O)N[C@@H](Cc1ccc(O)cc1)C(=O)N[C@H](C(=O)N[C@@H](Cc1cnc[nH]1)C(=O)N[C@@H](CC(C)C)C(=O)N[C@@H](Cc1ccccc1)C(=O)N[C@@H](Cc1ccc(O)cc1)C(=O)N[C@@H](CO)C(=O)N[C@H](C(N)=O)[C@@H](C)O)C(C)C)C[C@@H]3O[C@H]1C[C@H](N)[C@H](O)[C@H](C)O1 (X1-LRRYVHLFYST-NH2) | – | 17.7 | 32.1 to 32.9 | –

The next lines start with the values.

Retention_time [1] [min] | IC50 (HT-29) [µM] | Retention time [1] [min] | Drug uptake [2] | SMILES
31.8 | 15.4 | – | – | COc1cccc2c1C(=O)c1c(O)c3c(c(O)c1C2=O)C[C@@](O)(/C(C)=N/OCC(=O)N[C@@H](CC(C)C)C(=O)N[C@@H](CCCNC(=N)N)C(=O)N[C@@H](CCCNC(=N)N)C(=O)N[C@@H](Cc1ccc(O)cc1)C(=O)N[C@H](C(=O)N[C@@H](Cc1cnc[nH]1)C(=O)N[C@@H](CC(C)C)C(=O)N[C@@H](Cc1ccccc1)C(=O)N[C@@H](Cc1ccc(O)cc1)C(=O)N[C@@H](CC(N)=O)C(=O)N[C@H](C(N)=O)[C@@H](C)O)C(C)C)C[C@@H]3O[C@H]1C[C@H](N)[C@H](O)[C@H](C)O1 (X1-LRRYVHLFYNT-NH2)
29 | 21.7 | – | – | COc1cccc2c1C(=O)c1c(O)c3c(c(O)c1C2=O)C[C@@](O)(/C(C)=N/OCC(=O)N[C@@H](CC(C)C)C(=O)N[C@@H](CCCNC(=N)N)C(=O)N[C@@H](CCCNC(=N)N)C(=O)N[C@@H](Cc1ccc(O)cc1)C(=O)N[C@H](C(=O)N[C@@H](Cc1cnc[nH]1)C(=O)N[C@@H](CC(C)C)C(=O)N[C@H](C(=O)N[C@@H](Cc1ccc(O)cc1)C(=O)N[C@@H](C)C(=O)N[C@H](C(N)=O)[C@@H](C)O)[C@@H](C)O)C(C)C)C[C@@H]3O[C@H]1C[C@H](N)[C@H](O)[C@H](C)O1 (X1-LRRYVHLTYAT-NH2)
– | 7.5 | 31.1 to 33.1 | – | COc1cccc2c1C(=O)c1c(O)c3c(c(O)c1C2=O)C[C@@](O)(/C(C)=N/OCC(=O)N[C@@H](CC(C)C)C(=O)N[C@@H](CCCNC(=N)N)C(=O)N[C@@H](CCCNC(=N)N)C(=O)N[C@@H](Cc1ccc(O)cc1)C(=O)N[C@H](C(=O)N[C@@H](Cc1cnc[nH]1)C(=O)N[C@@H](CC(C)C)C(=O)N[C@@H](CC(C)C)C(=O)N[C@@H](Cc1ccc(O)cc1)C(=O)N[C@@H](C)C(=O)N[C@H](C(N)=O)[C@@H](C)O)C(C)C)C[C@@H]3O[C@H]1C[C@H](N)[C@H](O)[C@H](C)O1 (X1-LRRYVHLLYAT-NH2)
– | 29.5 | 29.3 to 31.2 | – | COc1cccc2c1C(=O)c1c(O)c3c(c(O)c1C2=O)C[C@@](O)(/C(C)=N/OCC(=O)N[C@@H](CC(C)C)C(=O)N[C@@H](CCCNC(=N)N)C(=O)N[C@@H](CCCNC(=N)N)C(=O)N[C@@H](Cc1ccc(O)cc1)C(=O)N[C@H](C(=O)N[C@@H](Cc1cnc[nH]1)C(=O)N[C@@H](CC(C)C)C(=O)N[C@@H](CCC(=O)O)C(=O)N[C@@H](Cc1ccc(O)cc1)C(=O)N[C@@H](C)C(=O)N[C@H](C(N)=O)[C@@H](C)O)C(C)C)C[C@@H]3O[C@H]1C[C@H](N)[C@H](O)[C@H](C)O1 (X1-LRRYVHLEYAT-NH2)
– | > 100 | 27.7 to 30.4 | Active | COc1cccc2c1C(=O)c1c(O)c3c(c(O)c1C2=O)C[C@@](O)(/C(C)=N/OCC(=O)N[C@@H](CC(C)C)C(=O)N[C@@H](CCCNC(=N)N)C(=O)N[C@@H](CCCNC(=N)N)C(=O)N[C@@H](Cc1ccc(O)cc1)C(=O)N[C@@H](C)C(=O)N[C@@H](Cc1cnc[nH]1)C(=O)N[C@@H](CC(C)C)C(=O)NCC(=O)N[C@@H](Cc1ccc(O)cc1)C(=O)N[C@@H](C)C(=O)N[C@H](C(N)=O)[C@@H](C)O)C[C@@H]3O[C@H]1C[C@H](N)[C@H](O)[C@H](C)O1 (X1-LRRYAHLGYAT-NH2)
– | > 100 | 27.4 to 30.1 | Active | COc1cccc2c1C(=O)c1c(O)c3c(c(O)c1C2=O)C[C@@](O)(/C(C)=N/OCC(=O)N[C@@H](CC(C)C)C(=O)N[C@@H](CCCNC(=N)N)C(=O)N[C@@H](CCCNC(=N)N)C(=O)N[C@@H](Cc1ccc(O)cc1)C(=O)N[C@H](C(=O)N[C@@H](Cc1cnc[nH]1)C(=O)N[C@@H](CC(C)C)C(=O)NCC(=O)N[C@@H](C)C(=O)N[C@@H](C)C(=O)N[C@H](C(N)=O)[C@@H](C)O)C(C)C)C[C@@H]3O[C@H]1C[C@H](N)[C@H](O)[C@H](C)O1 (X1-LRRYVHLGAAT-NH2)
